Reference: ChEMBL document CHEMBL3600382, “A-ring substituted 17β-arylsulfonamides of 17β-aminoestra-1,3,5(10)-trien-3-ol as highly potent reversible inhibitors of steroid sulfatase” (Bioorg Med Chem, 2015)

Assays:
CCRF-CEM = assay: Cytotoxicity against human CCRF-CEM cells; type: functional
HL-60(TB) = assay: Cytotoxicity against human HL-60(TB) cells; type: functional
MOLT-4 = assay: Cytotoxicity against human MOLT4 cells; type: functional
RPMI-8226 = assay: Cytotoxicity against human RPMI8226 cells; type: functional
SR = assay: Cytotoxicity against human SR cells; type: functional
A549 = assay: Cytotoxicity against human A549 cells; type: functional
[1] = Cytotoxicity against human EKVX cells; type: functional
HOP-92 = assay: Cytotoxicity against human HOP92 cells; type: functional
NCI-H226 = assay: Cytotoxicity against human NCI-H226 cells; type: functional
NCI-H23 = assay: Cytotoxicity against human NCI-H23 cells; type: functional
NCI-H460 = assay: Cytotoxicity against human NCI-H460 cells; type: functional
COLO 205 = assay: Cytotoxicity against human COLO205 cells; type: functional
HCC 2998 = assay: Cytotoxicity against human HCC2998 cells; type: functional
HT-29 = assay: Cytotoxicity against human HT-29 cells; type: functional
KM12 = assay: Cytotoxicity against human KM12 cells; type: functional
SW-620 = assay: Cytotoxicity against human SW620 cells; type: functional
SF-268 = assay: Cytotoxicity against human SF268 cells; type: functional
SF-295 = assay: Cytotoxicity against human SF295 cells; type: functional
SF-539 = assay: Cytotoxicity against human SF539 cells; type: functional
SNB-75 = assay: Cytotoxicity against human SNB75 cells; type: functional
U-251 = assay: Cytotoxicity against human U251 cells; type: functional
LOX IMVI = assay: Cytotoxicity against human LOXIMVI cells; type: functional
M14 = assay: Cytotoxicity against human M14 cells; type: functional
MDA-MB-435 = assay: Cytotoxicity against human MDA-MB-435 cells; type: functional
SK-MEL-2 = assay: Cytotoxicity against human SK-MEL-2 cells; type: functional
SK-MEL-5 = assay: Cytotoxicity against human SK-MEL-5 cells; type: functional
UACC-257 = assay: Cytotoxicity against human UACC257 cells; type: functional
UACC-62 = assay: Cytotoxicity against human UACC62 cells; type: functional
IGROV-1 = assay: Cytotoxicity against human IGROV1 cells; type: functional
OVCAR-3 = assay: Cytotoxicity against human OVCAR3 cells; type: functional
OVCAR-5 = assay: Cytotoxicity against human OVCAR5 cells; type: functional
OVCAR-8 = assay: Cytotoxicity against human OVCAR8 cells; type: functional
[2] = Cytotoxicity against human NCI-ADR-RES cells; type: functional
SK-OV-3 = assay: Cytotoxicity against human SKOV3 cells; type: functional
786-0 = assay: Cytotoxicity against human 786-0 cells; type: functional
A498 = assay: Cytotoxicity against human A498 cells; type: functional
ACHN = assay: Cytotoxicity against human ACHN cells; type: functional
CAKI-1 = assay: Cytotoxicity against human Caki1 cells; type: functional
RXF 393 = assay: Cytotoxicity against human RXF393 cells; type: functional
SN12C = assay: Cytotoxicity against human SN12C cells; type: functional
TK-10 = assay: Cytotoxicity against human TK10 cells; type: functional
PC-3 = assay: Cytotoxicity against human PC3 cells; type: functional
MCF7 = assay: Cytotoxicity against human MCF7 cells; type: functional
MDA-MB-231 = assay: Cytotoxicity against human MDA-MB-231 cells; type: functional
[3] = Cytotoxicity against human Hs578T cells; type: functional; conditions: Hs-578T
BT-549 = assay: Cytotoxicity against human BT549 cells; type: functional
T47D = assay: Cytotoxicity against human T47D cells; type: functional
MDA-MB-468 = assay: Cytotoxicity against human MDA-MB-468 cells; type: functional
Steryl-sulfatase = molecular target: T1, Steryl-sulfatase (Homo sapiens, UniProt P08842); assay: Inhibition of STS (unknown origin) using 4-MUS as substrate measured over 10 mins by fluorescence assay
T1 sequence (P08842 whole entry): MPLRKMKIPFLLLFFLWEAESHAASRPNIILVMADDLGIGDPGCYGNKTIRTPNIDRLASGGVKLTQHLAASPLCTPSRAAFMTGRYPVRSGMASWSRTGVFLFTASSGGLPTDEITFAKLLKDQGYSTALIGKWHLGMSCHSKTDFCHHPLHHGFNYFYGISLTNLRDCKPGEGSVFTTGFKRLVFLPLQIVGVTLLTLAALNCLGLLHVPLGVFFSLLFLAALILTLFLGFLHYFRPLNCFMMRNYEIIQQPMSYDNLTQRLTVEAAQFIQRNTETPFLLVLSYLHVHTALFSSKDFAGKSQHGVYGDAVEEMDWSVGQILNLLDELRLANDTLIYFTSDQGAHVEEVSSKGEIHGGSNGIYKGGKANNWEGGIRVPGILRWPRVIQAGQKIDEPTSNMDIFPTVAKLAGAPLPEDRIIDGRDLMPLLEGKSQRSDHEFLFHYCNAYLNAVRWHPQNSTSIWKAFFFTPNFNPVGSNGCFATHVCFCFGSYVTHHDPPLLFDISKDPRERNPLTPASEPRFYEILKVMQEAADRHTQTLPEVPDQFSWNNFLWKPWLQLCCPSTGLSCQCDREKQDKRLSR
In short: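 Purified STS (10 nM final) in 0.1 M Tris-HCl pH 7.0 containing Triton X-100, 4-MUS 200 µM final, and inhibitor at eleven concentrations (5 nM–5 µM). Ex 360/em 460 fluorescence read over 10 min at 24 °C, in quadruplicate, with no-enzyme controls. Vi/V0 from initial rates fit to a slope-factor equation. For tight binders, Ki app is the y-intercept of IC50 vs [E] (10–80 nM).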

C[C@]12CC[C@@H]3c4ccc(O)cc4CC[C@H]3[C@@H]1CC[C@@H]2NS(=O)(=O)c1cccc(Br)c1
GI50 (CCRF-CEM): 1 µM | GI50 (HL-60(TB)): 1 µM | GI50 (MOLT-4): 1 µM | GI50 (RPMI-8226): 1 µM | GI50 (SR): 1 µM | GI50 (A549): 1 µM | GI50 [1]: 1 µM | GI50 (HOP-92): 1 µM | GI50 (NCI-H226): 1 µM | GI50 (NCI-H23): 1 µM | GI50 (NCI-H460): 1 µM | GI50 (COLO 205): 1 µM | GI50 (HCC 2998): 1 µM | GI50 (HT-29): 1 µM | GI50 (KM12): 1 µM | GI50 (SW-620): 1 µM | GI50 (SF-268): 1 µM | GI50 (SF-295): 1 µM | GI50 (SF-539): 1 µM | GI50 (SNB-75): 1 µM | GI50 (U-251): 1 µM | GI50 (LOX IMVI): 1 µM | GI50 (M14): 1 µM | GI50 (MDA-MB-435): 1 µM | GI50 (SK-MEL-2): 1 µM | GI50 (SK-MEL-5): 1 µM | GI50 (UACC-257): 1 µM | GI50 (UACC-62): 1 µM | GI50 (IGROV-1): 1 µM | GI50 (OVCAR-3): 1 µM | GI50 (OVCAR-5): 1 µM | GI50 (OVCAR-8): 1 µM | GI50 [2]: 1 µM | GI50 (SK-OV-3): 1 µM | GI50 (786-0): 1 µM | GI50 (A498): 1 µM | GI50 (ACHN): 1 µM | GI50 (CAKI-1): 1 µM | GI50 (RXF 393): 1 µM | GI50 (SN12C): 1 µM | GI50 (TK-10): 1 µM | GI50 (PC-3): 1 µM | GI50 (MCF7): 3.7 µM | GI50 (MDA-MB-231): 3.9 µM | GI50 [3]: 4 µM | GI50 (BT-549): 3.1 µM | GI50 (T47D): 5 µM | GI50 (MDA-MB-468): 2.4 µM

C[C@]12CC[C@@H]3c4ccc(O)cc4CC[C@H]3[C@@H]1CC[C@@H]2NS(=O)(=O)c1cccc(C(F)(F)F)c1
GI50 (CCRF-CEM): 1 µM | GI50 (HL-60(TB)): 1 µM | GI50 (MOLT-4): 1 µM | GI50 (RPMI-8226): 1 µM | GI50 (SR): 1 µM | GI50 (A549): 1 µM | GI50 [1]: 1 µM | GI50 (HOP-92): 1 µM | GI50 (NCI-H226): 1 µM | GI50 (NCI-H23): 1 µM | GI50 (NCI-H460): 1 µM | GI50 (COLO 205): 1 µM | GI50 (HCC 2998): 1 µM | GI50 (HT-29): 1 µM | GI50 (KM12): 1 µM | GI50 (SW-620): 1 µM | GI50 (SF-268): 1 µM | GI50 (SF-295): 1 µM | GI50 (SF-539): 1 µM | GI50 (SNB-75): 1 µM | GI50 (U-251): 1 µM | GI50 (LOX IMVI): 1 µM | GI50 (M14): 1 µM | GI50 (MDA-MB-435): 1 µM | GI50 (SK-MEL-2): 1 µM | GI50 (SK-MEL-5): 1 µM | GI50 (UACC-257): 1 µM | GI50 (UACC-62): 1 µM | GI50 (IGROV-1): 1 µM | GI50 (OVCAR-3): 1 µM | GI50 (OVCAR-5): 1 µM | GI50 (OVCAR-8): 1 µM | GI50 [2]: 1 µM | GI50 (SK-OV-3): 1 µM | GI50 (786-0): 1 µM | GI50 (A498): 1 µM | GI50 (ACHN): 1 µM | GI50 (CAKI-1): 1 µM | GI50 (RXF 393): 1 µM | GI50 (SN12C): 1 µM | GI50 (TK-10): 1 µM | GI50 (PC-3): 1 µM | GI50 (MCF7): 2.7 µM | GI50 (MDA-MB-231): 2.4 µM | GI50 [3]: 3.2 µM | GI50 (BT-549): 2.7 µM | GI50 (T47D): 3.7 µM | GI50 (MDA-MB-468): 4.1 µM

C[C@]12CC[C@@H]3c4ccc(O)c([N+](=O)[O-])c4CC[C@H]3[C@@H]1CC[C@@H]2NS(=O)(=O)c1cccc(C(F)(F)F)c1
IC50 (Steryl-sulfatase): 0.011 µM | GI50 (CCRF-CEM): 1 µM | GI50 (HL-60(TB)): 1 µM | GI50 (MOLT-4): 1 µM | GI50 (RPMI-8226): 1 µM | GI50 (SR): 1 µM | GI50 (A549): 1 µM | GI50 [1]: 1 µM | GI50 (HOP-92): 1 µM | GI50 (NCI-H226): 1 µM | GI50 (NCI-H23): 1 µM | GI50 (NCI-H460): 1 µM | GI50 (COLO 205): 1 µM | GI50 (HCC 2998): 1 µM | GI50 (HT-29): 1 µM | GI50 (KM12): 1 µM | GI50 (SW-620): 1 µM | GI50 (SF-268): 1 µM | GI50 (SF-295): 1 µM | GI50 (SF-539): 1 µM | GI50 (SNB-75): 1 µM | GI50 (U-251): 1 µM | GI50 (LOX IMVI): 1 µM | GI50 (M14): 1 µM | GI50 (MDA-MB-435): 1 µM | GI50 (SK-MEL-2): 1 µM | GI50 (SK-MEL-5): 1 µM | GI50 (UACC-257): 1 µM | GI50 (UACC-62): 1 µM | GI50 (IGROV-1): 1 µM | GI50 (OVCAR-3): 1 µM | GI50 (OVCAR-5): 1 µM | GI50 (OVCAR-8): 1 µM | GI50 [2]: 1 µM | GI50 (SK-OV-3): 1 µM | GI50 (786-0): 1 µM | GI50 (A498): 1 µM | GI50 (ACHN): 1 µM | GI50 (CAKI-1): 1 µM | GI50 (RXF 393): 1 µM | GI50 (SN12C): 1 µM | GI50 (TK-10): 1 µM | GI50 (PC-3): 1 µM | GI50 (MCF7): 1.8 µM | GI50 (MDA-MB-231): 1.9 µM | GI50 [3]: 2.2 µM | GI50 (BT-549): 1.9 µM | GI50 (T47D): 1.8 µM | GI50 (MDA-MB-468): 2.7 µM

CC(C)(C)c1ccc(S(=O)(=O)N[C@H]2CC[C@H]3[C@@H]4CCc5c(ccc(O)c5[N+](=O)[O-])[C@H]4CC[C@]23C)cc1
IC50 (Steryl-sulfatase): 0.008 µM

C[C@]12CC[C@@H]3c4cc([N+](=O)[O-])c(O)cc4CC[C@H]3[C@@H]1CC[C@@H]2NS(=O)(=O)c1cccc(Br)c1
IC50 (Steryl-sulfatase): 0.05 µM

C[C@]12CC[C@@H]3c4cc([N+](=O)[O-])c(O)cc4CC[C@H]3[C@@H]1CC[C@@H]2NS(=O)(=O)c1cccc(C(F)(F)F)c1
IC50 (Steryl-sulfatase): 0.067 µM

CC(C)(C)c1ccc(S(=O)(=O)N[C@H]2CC[C@H]3[C@@H]4CCc5cc(O)c([N+](=O)[O-])cc5[C@H]4CC[C@]23C)cc1
IC50 (Steryl-sulfatase): 0.081 µM

C[C@]12CC[C@@H]3c4cc([N+](=O)[O-])c(O)cc4CC[C@H]3[C@@H]1CC[C@@H]2NS(=O)(=O)c1ccc(-c2ccccc2)cc1
IC50 (Steryl-sulfatase): 0.033 µM

C[C@]12CC[C@@H]3c4ccc(O)c(Br)c4CC[C@H]3[C@@H]1CC[C@@H]2NS(=O)(=O)c1cccc(C(F)(F)F)c1
IC50 (Steryl-sulfatase): 0.049 µM

C[C@]12CC[C@@H]3c4cc(Br)c(O)cc4CC[C@H]3[C@@H]1CC[C@@H]2NS(=O)(=O)c1cccc(C(F)(F)F)c1
IC50 (Steryl-sulfatase): 0.095 µM
